Measurements published in ChEMBL document CHEMBL1833790, “N-(2-{3-[3,5-bis(trifluoromethyl)phenyl]ureido}ethyl)-glycyrrhetinamide (6b): a novel anticancer glycyrrhetinic acid derivative that targets the proteasome and displays anti-kinase activity” (J Med Chem, 2011).
Active and inactive are the calls of the source. No cut-off for these calls is given here.

What was measured:
Hs 683 = assay: Growth inhibition in apoptosis-sensitive human Hs683 after 3 days by MTT assay; type: functional; details: Hs 683, 72 h
Outline: (§1)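 Cells grown in RPMI with 10% heat-inactivated FCS, 4 mM glutamine, gentamicin and penicillin–streptomycin. Drug exposure 3 days, growth read by MTT colorimetric assay. Nine concentrations from 0.01 to 100 μM in semilog steps, six replicates each; IC50 derived per cell line.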

[1] = Chemical stability of the compound in MEM cell culture medium after 7 days by HPLC analysis; type: physicochemical; details: read-out: Stability
Outline: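 Compound incubated in MEM culture medium at 37 °C for 7 days, then analysed by HPLC on RX-C8 (5 μm) column with MeOH–water 90:10 (0.1% TFA), diode-array detection. Expressed as % of incubated compound recovered.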

U-373MG ATCC [2] = assay: Activation of chymotrypsin-like activity of 20S proteasome in human U373 cells at 50 uM after 2 days by bioluminescence assay; type: cell-based
Outline: (§2)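 Chymotrypsin-like site, substrate Suc-LLVY-Glo. U373 cells were seeded at 5000 cells/mL for 48 h and exposed two days. After a PBS wash and 0.025% digitonin permeabilisation, Proteasome-Glo reagent was added. Bioluminescence was read after 10 min dark incubation. Triplicates, normalised by a concurrent MTT viability assay run in identical conditions.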

MCF7 = assay: Growth inhibition in apoptosis-sensitive human MCF7 after 3 days by MTT assay; type: functional; details: MCF7, 72 h; outline: as §1
SK-MEL-28 = assay: Growth inhibition in apoptosis-resistant human SK-MEL-28 after 3 days by MTT assay; type: functional; details: SK-MEL-28, 72 h; outline: as §1
U-373MG ATCC [3] = assay: Activation of caspase-like activity of 20S proteasome in human U373 cells at 50 uM after 2 days by bioluminescence assay; type: cell-based
Outline: (§3)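 Caspase-like site, substrate Z-nLPnLD-Glo. U373 cells were plated at 5000 cells/mL for 48 h, then treated two days. Cells were PBS-washed and permeabilised with 0.025% digitonin before Proteasome-Glo reagent was added. Luminescence was read after 10 min in the dark. Triplicates, normalised to a parallel MTT viability assay under identical conditions.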

A549 = assay: Growth inhibition in apoptosis-resistant human A549 after 3 days by MTT assay; type: functional; details: A549, 72 h; outline: as §1
T98G = assay: Growth inhibition in apoptosis-resistant human T98G after 3 days by MTT assay; type: functional; details: 72 h; outline: as §1
U-373MG ATCC [4] = assay: Inhibition of trypsin-like activity of 20S proteasome in human U373 cells at 50 uM after 2 days by bioluminescence assay; type: cell-based
Outline: (§4)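 U373 GBM cells seeded at 5000 cells/mL and grown 48 h, then treated for two days. Cells washed in PBS and permeabilised with 0.025% digitonin. Proteasome-Glo reagent added with Suc-LLVY-Glo (chymotrypsin-like), Z-LRR-Glo (trypsin-like) or Z-nLPnLD-Glo (caspase-like) substrate. Luminescence read after 10 min in the dark and normalised to a parallel MTT viability assay; triplicates. MG-132 at 0.5 μM used as reference.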

PC-3 = assay: Growth inhibition in apoptosis-sensitive human PC3 after 3 days by MTT assay; type: functional; details: PC-3, 72 h; outline: as §1
B16-F10 = assay: Growth inhibition in mouse B16F10 after 3 days by MTT assay; type: functional; details: B16-F10, 72 h; outline: as §1
[5] = Growth inhibition in apoptosis-resistant human U373 after 3 days by MTT assay; type: functional, U-373MG ATCC; details: U373 MG, 72 h; outline: as §1
[6] = target: T1, Peroxisome proliferator-activated receptor gamma (Homo sapiens) (UniProt P37231); assay: Inhibition of PPARgamma activity in human U373 cells at 50 uM after 6 hrs by spectrophotometric analysis relative to control; type: cell-based; details: U-373MG ATCC
T1 sequence (whole entry): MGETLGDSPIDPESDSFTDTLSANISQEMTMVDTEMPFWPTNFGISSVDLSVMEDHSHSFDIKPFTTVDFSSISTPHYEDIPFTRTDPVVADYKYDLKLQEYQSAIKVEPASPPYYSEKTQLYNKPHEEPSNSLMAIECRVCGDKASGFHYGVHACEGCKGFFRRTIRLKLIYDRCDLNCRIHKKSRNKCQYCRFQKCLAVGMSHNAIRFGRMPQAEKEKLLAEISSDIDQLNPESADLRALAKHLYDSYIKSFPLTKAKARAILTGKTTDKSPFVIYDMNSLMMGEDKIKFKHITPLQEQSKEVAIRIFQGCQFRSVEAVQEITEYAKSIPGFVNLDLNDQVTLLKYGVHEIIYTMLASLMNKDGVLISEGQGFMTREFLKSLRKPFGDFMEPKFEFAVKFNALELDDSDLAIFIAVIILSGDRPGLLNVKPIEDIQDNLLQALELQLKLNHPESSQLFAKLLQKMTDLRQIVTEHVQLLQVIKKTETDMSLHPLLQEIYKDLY
Outline: (§5)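 Human U373 glioblastoma cells exposed to compound for 6 h, then detached with trypsin. Nuclear extracts prepared by hypotonic lysis with Nonidet P-40 and extraction buffer with protease inhibitor, clarified at 14 000 g, 4 °C. Extracts bound overnight at 4 °C in a PPAR-γ transcription factor ELISA kit, with primary antibody then HRP anti-rabbit. Absorbance read at 450 nm; triplicates, mean ± SD versus control.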

U-373MG ATCC [7] = assay: Inhibition of trypsin-like activity of 20S proteasome in human U373 cells at 3 uM after 2 days by bioluminescence assay; type: cell-based; outline: as §4
U-373MG ATCC [8] = assay: Activation of caspase-like activity of 20S proteasome in human U373 cells at 3 uM after 2 days by bioluminescence assay; type: cell-based; outline: as §3
[9] = target: T1, Peroxisome proliferator-activated receptor gamma (Homo sapiens); assay: Inhibition of PPARgamma activity in human U373 cells at 3 uM after 6 hrs by spectrophotometric analysis relative to control; type: cell-based; details: U-373MG ATCC; outline: as §5
U-373MG ATCC [10] = assay: Activation of chymotrypsin-like activity of 20S proteasome in human U373 cells at 3 uM after 2 days by bioluminescence assay; type: cell-based; outline: as §2

remaining at 168 h [1] [%] | GI50 (MCF7) [µM] | GI50 (SK-MEL-28) [µM] | GI50 (A549) [µM] | GI50 (PC-3) [µM] | GI50 (B16-F10) [µM] | inhibition [6] | inhibition [9] | Compound | GI50 (Hs 683) [µM] | Activity (U-373MG ATCC [2]) | Activity (U-373MG ATCC [3]) | GI50 (T98G) [µM] | inhibition (U-373MG ATCC [4]) | GI50 [5] [µM] | inhibition (U-373MG ATCC [7]) | Activity (U-373MG ATCC [8]) | Activity (U-373MG ATCC [10])
95 | 29 | 65 | 37 | 35 | 39 | Active |  | CC1(C)[C@@H](O)CC[C@]2(C)[C@H]3C(=O)C=C4[C@@H]5C[C@@](C)(C(=O)NCc6ccc(C(F)(F)F)cc6)CC[C@]5(C)CC[C@@]4(C)[C@]3(C)CC[C@@H]12 | 49 | Active | Active | 67 | Active | 44 |  |  | 
68 | 3 | 3 | 2 | 2 | 3 |  | Active | COc1cc(/C=C/C(C)=O)ccc1OC(=O)[C@@]1(C)CC[C@]2(C)CC[C@]3(C)C(=CC(=O)[C@@H]4[C@@]5(C)CC[C@H](O)C(C)(C)[C@@H]5CC[C@]43C)[C@@H]2C1 | 3 |  |  | 3 |  | 2 | Active | Active | Active
